Laboratory results as given in ChEMBL document CHEMBL1212850, “Synthesis and biological evaluation of arylidene analogues of Meldrum's acid as a new class of antimalarial and antioxidant agents” (Bioorg Med Chem, 2010).

Tests used:
[1] = Antioxidant activity assessed as ABTS free radical scavenging activity at 100 uM after 12 hrs; assay type: functional
In short: (§1)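 ABTS radical cation made by mixing 7 mM ABTS stock with 2.45 mM potassium persulfate, left 12 h in dark. Ethanolic compound solution added to ABTS solution, absorbance at 734 nm read after mixing up to 6 min. Reported as % ABTS radical scavenged; triplicate.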

[2] = tested on: Plasmodium falciparum; assay: Antimalarial activity against Plasmodium falciparum infected in human O+ erythrocytes after 48 hrs by HRP2-ELISA method; assay type: functional, organism-based
[3] = tested on: Radical scavenging activity; assay: Antioxidant activity assessed as DPPH free radical scavenging activity at 100 uM after 1 hr; assay type: functional
In short: (§2)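 Test compound at various concentrations added to 60 µM methanolic DPPH. Held 1 h at room temperature, then absorbance read at 517 nm; trolox used as reference standard. Values from three experiments.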

[4] = Antioxidant activity assessed as ABTS free radical scavenging activity after 12 hrs; assay type: functional; in short: as §1
[5] = tested on: Radical scavenging activity; assay: Antioxidant activity assessed as DPPH free radical scavenging activity after 1 hr; assay type: functional; in short: as §2

Row | IC50 [2] [µM] | IC50 [4] [µM] | IC50 [5] [µM] | SMILES | inhibition [1] [%] | inhibition [3] [%]
1 | 16.1 |  |  | CC1(C)OC(=O)C(=Cc2cccc3ccccc23)C(=O)O1 | 7.55 | 8.88
2 | 20.2 |  |  | COc1cc(C=C2C(=O)OC(C)(C)OC2=O)cc(OC)c1OC | 5.33 | 3.24
3 | 14.3 |  |  | CC1(C)OC(=O)C(=Cc2ccc3ccccc3c2)C(=O)O1 | 17 | 20.6
4 | > 100 |  |  | CC1(C)OC(=O)C(=Cc2c3ccccc3cc3ccccc23)C(=O)O1 | 10.7 | 8.76
5 | 37.8 |  |  | CC1(C)OC(=O)C(=Cc2ccccc2)C(=O)O1 |  | 
6 | 34.6 |  |  | CC1(C)OC(=O)C(=Cc2ccc(O)cc2)C(=O)O1 | 14.4 | 5.12
7 | 37.2 |  |  | COc1cc(C=C2C(=O)OC(C)(C)OC2=O)ccc1OCc1ccccc1 | 3.62 | 10.7
8 | 35.2 |  |  | CN(C)c1ccc(C=C2C(=O)OC(C)(C)OC2=O)cc1 | 13.9 | 10.3
9 | > 100 |  |  | CC1(C)OC(=O)C(=Cc2cccs2)C(=O)O1 | 3.77 | 6.32
10 | > 100 |  |  | CC1(C)OC(=O)C2(OC2c2ccccc2)C(=O)O1 (stereo not drawn) |  | 
11 | 24.3 |  |  | CC1(C)OC(=O)C(=C/C=C/c2ccccc2)C(=O)O1 | 20.2 | 53.1
12 | > 100 |  |  | O=C1CCCC(=O)C1=Cc1ccccc1 |  | 
13 | 39.6 |  |  | CC1(C)OC(=O)C(=Cc2ccccc2[N+](=O)[O-])C(=O)O1 | 1.3 | 6.41
14 | 34.7 |  |  | COc1ccc(C=C2C(=O)OC(C)(C)OC2=O)c(OC)c1OC | 13 | 5.72
15 |  | 25.5 | 22.4 | O=C1O[C@H]([C@@H](O)CO)C(O)=C1O [ASCORBIC ACID] | 98 | 99.4
16 | 33.2 |  |  | COc1ccc(OC)c(C=C2C(=O)OC(C)(C)OC2=O)c1 | 13.8 | 12.2
17 | 12.4 | 72.2 | 80 | COc1ccc(C=C2C(=O)OC(C)(C)OC2=O)cc1O | 52.8 | 40.2
18 | 41.7 |  |  | CC1(C)OC(=O)C(=Cc2c[nH]c3ccccc23)C(=O)O1 | 3.12 | 1.79
19 | 36.1 |  |  | COc1ccc(C=C2C(=O)OC(C)(C)OC2=O)cc1OCc1ccccc1 |  | 
20 |  | 16.2 | 15.7 | Cc1c(C)c2c(c(C)c1O)CCC(C)(C(=O)O)O2 (stereo not drawn) [TROLOX] | 99.1 | 99.5
21 | 36.4 |  |  | COc1ccc(C=C2C(=O)OC(C)(C)OC2=O)cc1 | 9.26 | 5.81
22 | 33.9 |  |  | COc1cc(OC)c(OC)cc1C=C1C(=O)OC(C)(C)OC1=O | 9.86 | 6.23
23 | > 100 |  |  | CC1(C)OC(=O)C2(OC2c2ccccc2[N+](=O)[O-])C(=O)O1 (stereo not drawn) |  | 
24 | 9.68 | 30.5 | 24 | COc1cc(C=C2C(=O)OC(C)(C)OC2=O)ccc1O | 92.6 | 76
25 | 28.1 |  |  | CC1(C)OC(=O)C(=Cc2ccc3c(c2)OCO3)C(=O)O1 | 8.25 | 8.2
26 | 31.8 |  |  | COc1ccc2ccccc2c1C=C1C(=O)OC(C)(C)OC1=O | 4.73 | 9.48
27 | 26.1 |  |  | COc1ccc(C=C2C(=O)OC(C)(C)OC2=O)cc1OC | 6.84 | 4.74
28 | 15.5 | 30.7 | 39.1 | CCOc1cc(C=C2C(=O)OC(C)(C)OC2=O)ccc1O | 95.6 | 66.2

Row | SMILES | IC50 [2] [µM] | IC50 [4] [µM] | IC50 [5] [µM] | inhibition [1] [%] | inhibition [3] [%]
29 | C[C@@H]1CC[C@H]2[C@@H](C)C(=O)O[C@@H]3O[C@@]4(C)CC[C@@H]1[C@]32OO4 [ARTEMISININ] | 0.0028 |  |  |  | 
